Converted amounts (≈) assume the structure as drawn.
Assays:
[1] = tested on: Salmonella typhimurium; test: Mutagenic activity in Salmonella typhimurium TA1537 at 0.312 to 5 mg/plate measured after incubation of upside down for 48 hrs in presence of liver S9 mixture; type: toxicity, organism-based; conditions: salmonella enterica subsp. enterica serovar typhimurium, s9, 48 h
Method in brief: (§1)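 Plate incorporation trial (Trial I) with histidine-dependent auxotrophs. Revertant colonies are counted against the concurrent vehicle control. Each dose and each control, including negative, vehicle and positive reference mutagens, run in triplicate plates.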

[2] = tested on: Salmonella typhimurium; test: Mutagenic activity in Salmonella typhimurium TA1537 at 0.312 to 5 mg/plate preincubated for 20 mins before addition in presence of liver S9 mixture; type: toxicity, organism-based; conditions: salmonella enterica subsp. enterica serovar typhimurium
Method in brief: (§2)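 Pre-incubation trial (Trial II) with histidine-dependent auxotrophs. Test solution is pre-incubated with bacterial suspension and S9 mix (10% v/v) or substitution buffer before plating on selective agar. Revertant colonies are counted against the concurrent vehicle control. Triplicate plates per dose and per control (negative, vehicle, positive reference mutagens).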

[3] = tested on: Salmonella typhimurium; test: Mutagenic activity in Salmonella typhimurium TA98 at 0.312 to 5 mg/plate preincubated for 20 mins before addition in absence of liver S9 mixture; type: toxicity, organism-based; conditions: salmonella enterica subsp. enterica serovar typhimurium; method in brief: as §2
[4] = tested on: HeLa; test: Cytotoxicity against human HeLa cells after 3 days MTT assay; type: functional, cell-based; conditions: 72 h
Method in brief: (§3)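 Cells held as monolayers in DMEM with 10% supplement. Seeded in 96-well plates on day 0 at densities set by doubling time: 1 × 10⁴/mL for HeLa and NCI-69, 2 × 10⁴/mL for MCF-7, 3 × 10⁴/mL for PZ-HPV-7. Five dilutions (10⁻⁸–5 × 10⁻⁶ mol/l), freshly prepared, added for 72 h. Growth read by MTT (succinate dehydrogenase activity); IC50 derived.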

[5] = tested on: Salmonella typhimurium; test: Mutagenic activity in Salmonella typhimurium TA102 at 0.312 to 5 mg/plate measured after incubation of upside down for 48 hrs in presence of liver S9 mixture; type: toxicity, organism-based; conditions: salmonella enterica subsp. enterica serovar typhimurium, s9, 48 h; method in brief: as §1
[6] = tested on: Salmonella typhimurium; test: Mutagenic activity in Salmonella typhimurium TA102 at 0.312 to 5 mg/plate measured after incubation of upside down for 48 hrs in absence of liver S9 mixture; type: toxicity, organism-based; conditions: salmonella enterica subsp. enterica serovar typhimurium; method in brief: as §1
[7] = tested on: MCF7; test: Cytotoxicity against human MCF7 cells after 3 days MTT assay; type: functional, cell-based; conditions: MCF7, 72 h; method in brief: as §3
[8] = tested on: Salmonella typhimurium; test: Mutagenic activity in Salmonella typhimurium TA1535 at 0.312 to 5 mg/plate preincubated for 20 mins before addition in absence of liver S9 mixture; type: toxicity, organism-based; conditions: salmonella enterica subsp. enterica serovar typhimurium; method in brief: as §2
[9] = tested on: Salmonella typhimurium; test: Mutagenic activity in Salmonella typhimurium TA100 at 0.312 to 5 mg/plate measured after incubation of upside down for 48 hrs in presence of liver S9 mixture; type: toxicity, organism-based; conditions: salmonella enterica subsp. enterica serovar typhimurium, s9, 48 h; method in brief: as §1
[10] = tested on: NCI-H69; test: Cytotoxicity against human NCI-H69 cells after 3 days MTT assay; type: functional, cell-based; conditions: NCI-H69, 72 h; method in brief: as §3
[11] = tested on: Salmonella typhimurium; test: Mutagenic activity in Salmonella typhimurium TA100 at 0.312 to 5 mg/plate preincubated for 20 mins before addition in presence of liver S9 mixture; type: toxicity, organism-based; conditions: salmonella enterica subsp. enterica serovar typhimurium; method in brief: as §2
[12] = tested on: Salmonella typhimurium; test: Mutagenic activity in Salmonella typhimurium TA100 at 0.312 to 5 mg/plate measured after incubation of upside down for 48 hrs in absence of liver S9 mixture; type: toxicity, organism-based; conditions: salmonella enterica subsp. enterica serovar typhimurium; method in brief: as §1
[13] = tested on: Salmonella typhimurium; test: Mutagenic activity in Salmonella typhimurium TA102 at 0.312 to 5 mg/plate preincubated for 20 mins before addition in absence of liver S9 mixture; type: toxicity, organism-based; conditions: salmonella enterica subsp. enterica serovar typhimurium; method in brief: as §2
[14] = tested on: Salmonella typhimurium; test: Mutagenic activity in Salmonella typhimurium TA100 at 0.312 to 5 mg/plate preincubated for 20 mins before addition in absence of liver S9 mixture; type: toxicity, organism-based; conditions: salmonella enterica subsp. enterica serovar typhimurium; method in brief: as §2
[15] = tested on: Salmonella typhimurium; test: Mutagenic activity in Salmonella typhimurium TA1535 at 0.312 to 5 mg/plate measured after incubation of upside down for 48 hrs in absence of liver S9 mixture; type: toxicity, organism-based; conditions: salmonella enterica subsp. enterica serovar typhimurium; method in brief: as §1
[16] = tested on: Salmonella typhimurium; test: Mutagenic activity in Salmonella typhimurium TA102 at 0.312 to 5 mg/plate preincubated for 20 mins before addition in presence of liver S9 mixture; type: toxicity, organism-based; conditions: salmonella enterica subsp. enterica serovar typhimurium; method in brief: as §2
[17] = Cytotoxicity against human PZ-HPV-7 cells after 3 days MTT assay; type: functional, cell-based; conditions: 72 h; method in brief: as §3
[18] = tested on: Salmonella typhimurium; test: Mutagenic activity in Salmonella typhimurium TA1535 at 0.312 to 5 mg/plate preincubated for 20 mins before addition in presence of liver S9 mixture; type: toxicity, organism-based; conditions: salmonella enterica subsp. enterica serovar typhimurium; method in brief: as §2
[19] = tested on: Salmonella typhimurium; test: Mutagenic activity in Salmonella typhimurium TA1537 at 0.312 to 5 mg/plate measured after incubation of upside down for 48 hrs in absence of liver S9 mixture; type: toxicity, organism-based; conditions: salmonella enterica subsp. enterica serovar typhimurium; method in brief: as §1
[20] = tested on: Salmonella typhimurium; test: Mutagenic activity in Salmonella typhimurium TA98 at 0.312 to 5 mg/plate measured after incubation of upside down for 48 hrs in absence of liver S9 mixture; type: toxicity, organism-based; conditions: salmonella enterica subsp. enterica serovar typhimurium; method in brief: as §1
[21] = tested on: Salmonella typhimurium; test: Mutagenic activity in Salmonella typhimurium TA98 at 0.312 to 5 mg/plate measured after incubation of upside down for 48 hrs in presence of liver S9 mixture; type: toxicity, organism-based; conditions: salmonella enterica subsp. enterica serovar typhimurium, s9, 48 h; method in brief: as §1
[22] = tested on: Salmonella typhimurium; test: Mutagenic activity in Salmonella typhimurium TA98 at 0.312 to 5 mg/plate preincubated for 20 mins before addition in presence of liver S9 mixture; type: toxicity, organism-based; conditions: salmonella enterica subsp. enterica serovar typhimurium; method in brief: as §2
[23] = tested on: Salmonella typhimurium; test: Mutagenic activity in Salmonella typhimurium TA1537 at 0.312 to 5 mg/plate preincubated for 20 mins before addition in absence of liver S9 mixture; type: toxicity, organism-based; conditions: salmonella enterica subsp. enterica serovar typhimurium; method in brief: as §2
[24] = tested on: Salmonella typhimurium; test: Mutagenic activity in Salmonella typhimurium TA1535 at 0.312 to 5 mg/plate measured after incubation of upside down for 48 hrs in presence of liver S9 mixture; type: toxicity, organism-based; conditions: salmonella enterica subsp. enterica serovar typhimurium, s9, 48 h; method in brief: as §1
[25] = Toxicity in po dosed BDF-1 mouse; type: organism-based; conditions: in vivo
[26] = Toxicity in po dosed BDF-1 mouse administered qd for 28 days; type: organism-based; conditions: in vivo
[27] = tested on: L1210; test: Antitumor activity against mouse L1210 cells xenografted in BDF-1 mouse assessed as increase in mean survival time at 0.080 mmol/kg, po administered 5 days in a week for 3 weeks
[28] = tested on: L1210; test: Antitumor activity against mouse L1210 cells xenografted in BDF-1 mouse assessed as increase in mean survival time at 0.16 mmol/kg, po administered 5 days in a week for 3 weeks

SMILES | Activity [1] | Activity [2] | Activity [3] | IC50 [4] [µg/mL] | Activity [5] | Activity [6] | IC50 [7] [µg/mL] | Activity [8] | Activity [9] | IC50 [10] [µg/mL] | Activity [11] | Activity [12] | Activity [13] | Activity [14] | Activity [15] | Activity [16] | IC50 [17] [µg/mL] | Activity [18] | Activity [19] | Activity [20] | other results
CCC(C)COC(=O)Nc1nc(=O)n([C@@H]2O[C@H](C)[C@H]3OC(=O)O[C@H]32)cc1F (stereo partly drawn) | Non-toxic | Non-toxic | Non-toxic | 0.18 (≈ 0.467 µM) | Non-toxic | Non-toxic | 70 (≈ 182 µM) | Non-toxic | Non-toxic | 330 (≈ 856 µM) | Non-toxic | Non-toxic | Non-toxic | Non-toxic | Non-toxic | Non-toxic | 200 (≈ 519 µM) | Non-toxic | Non-toxic | Non-toxic | Activity [21]: Non-toxic; Activity [22]: Non-toxic; Activity [23]: Non-toxic; Activity [24]: Non-toxic
CC(C)CCOC(=O)Nc1nc(=O)n([C@@H]2O[C@H](C)[C@H]3OC(=O)O[C@H]32)cc1F | Non-toxic | Non-toxic | Non-toxic | 0.13 (≈ 0.337 µM) | Non-toxic | Non-toxic | 100 (≈ 260 µM) | Non-toxic | Non-toxic | 310 (≈ 804 µM) | Non-toxic | Non-toxic | Non-toxic | Non-toxic | Non-toxic | Non-toxic | 350 (≈ 908 µM) | Non-toxic | Non-toxic | Non-toxic | Activity [21]: Non-toxic; Activity [22]: Non-toxic; Activity [23]: Non-toxic; Activity [24]: Non-toxic
C[C@H]1O[C@@H](n2cc(F)c(NC(=O)Oc3ccc([N+](=O)[O-])cc3)nc2=O)[C@@H]2OC(=O)O[C@@H]21 | Non-toxic | Non-toxic | Non-toxic | 0.03 (≈ 0.0688 µM) | Non-toxic | Non-toxic | 6 (≈ 13.8 µM) | Non-toxic | Non-toxic | 30 (≈ 68.8 µM) | Non-toxic | Non-toxic | Non-toxic | Non-toxic | Non-toxic | Non-toxic | 6 (≈ 13.8 µM) | Non-toxic | Non-toxic | Non-toxic | LD50 [25]: 2000 mg/kg; LD50 at 672 h [26]: 200 mg/kg; MST [27]: 27.1 days; MST [28]: 23.4 days; Activity [21]: Non-toxic; Activity [22]: Non-toxic; Activity [23]: Non-toxic; Activity [24]: Non-toxic
C[C@H]1O[C@@H](n2cc(F)c(NC(=O)Oc3ccc(Cl)cc3)nc2=O)[C@@H]2OC(=O)O[C@@H]21 | – | – | – | 0.006 (≈ 0.0141 µM) | – | – | 30 (≈ 70.5 µM) | – | – | 3 (≈ 7.05 µM) | – | – | – | – | – | – | 3 (≈ 7.05 µM) | – | – | – | LD50 [25]: 2000 mg/kg; LD50 at 672 h [26]: 200 mg/kg; MST [27]: 26.3 days; MST [28]: 23.7 days
O=c1[nH]cc(F)c(=O)[nH]1 [FLUOROURACIL] | – | – | – | 0.04 (≈ 0.308 µM) | – | – | 690 (≈ 5300 µM) | – | – | 280 (≈ 2150 µM) | – | – | – | – | – | – | 170 (≈ 1310 µM) | – | – | – | –

From ChEMBL document CHEMBL2040809, “Synthesis and biological activity evaluation of cytidine-5'-deoxy-5-fluoro-N-[(alkoxy/aryloxy)] carbonyl-cyclic 2',3'-carbonates” (Eur J Med Chem, 2012)
